Laboratory results published in ChEMBL document CHEMBL6177916, “Synthesis, in silico and bio-evaluation studies of new isothiocyanate derivatives with respect to COX inhibition and H2S release profiles” (RSC Med Chem, 2025).
Calls of active or inactive are those of the source. The calls are words filed in the database; no cut-off is given here.

Assays:
RAW264.7 [1] = assay: Antiinflammatory activity against LPS induced mouse RAW264.7 cells assessed as decrease in cell viability at 10 to 20 uM relative to control; type: functional; settings: dose 10-20 µM
How it was run: (§1)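 RAW 264.7 murine macrophages were seeded at 4 × 10^5 cells per mL and grown 24 h at 37 °C. They were then stimulated with 1 μg mL−1 LPS, with or without compound (DMSO-dissolved) at 10 and 20 μM, for 24 h. MTT was added for 2 h, formazan was dissolved in DMSO, and A570/620 was read. Controls were no inhibitor/no LPS and LPS alone, with comparisons made against LPS alone. Data are ≥3 biological replicates, mean ± SEM, one-way ANOVA with Dunnett.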

RAW264.7 [2] = assay: Cytotoxicity against mouse RAW264.7 cells assessed as cell viability at 10 to 20 uM measured after 24 hrs by MTT assay; type: functional, cell-based; settings: dose 10-20 µM; how it was run: as §1
[3] = Induction of H2S release in PBS at pH 7.4 at 100 uM measured over 4 hrs by microplate reader based analysis; type: functional
How it was run: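 Compounds (DMSO-dissolved) were diluted to 100 μM final in phosphate buffer, pH 7.4, containing 1 mM L-cysteine. This was combined with a detection mix of N,N-dimethyl-1,4-phenylenediamine sulfate (20 mM) plus 1% w/v Zn(OAc)2, reacted with 30 mM FeCl3. A670 was read every 5 min until no meaningful increase was seen.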

[4] = target: T1, Prostaglandin G/H synthase 2 (Homo sapiens, UniProt P35354); assay: Inhibition of human recombinant COX-2 using arachidonic acid as substrate at 10 uM preincubated for 10 mins followed by substrate addition and measured after 30 secs
T1 sequence (P35354 whole entry): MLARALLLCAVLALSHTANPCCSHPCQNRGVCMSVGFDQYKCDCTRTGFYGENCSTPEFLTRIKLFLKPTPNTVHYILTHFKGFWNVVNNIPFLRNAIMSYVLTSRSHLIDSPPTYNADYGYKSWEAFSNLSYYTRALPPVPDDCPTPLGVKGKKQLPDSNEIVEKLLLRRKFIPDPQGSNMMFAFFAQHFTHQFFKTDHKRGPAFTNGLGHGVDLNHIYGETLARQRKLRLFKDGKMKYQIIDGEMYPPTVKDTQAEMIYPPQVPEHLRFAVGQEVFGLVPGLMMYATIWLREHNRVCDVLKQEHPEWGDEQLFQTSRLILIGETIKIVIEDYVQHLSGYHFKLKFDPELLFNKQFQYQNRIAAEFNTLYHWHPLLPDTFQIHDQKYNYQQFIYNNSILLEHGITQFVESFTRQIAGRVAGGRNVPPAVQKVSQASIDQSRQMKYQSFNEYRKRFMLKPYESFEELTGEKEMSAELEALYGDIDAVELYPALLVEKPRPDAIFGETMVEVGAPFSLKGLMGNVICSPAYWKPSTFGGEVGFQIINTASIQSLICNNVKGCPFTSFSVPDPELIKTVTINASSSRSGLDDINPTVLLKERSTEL

SMILES	Activity (RAW264.7 [1])	Activity (RAW264.7 [2])	Activity [3]	IC50 [4]
O=C(OCCc1ccc(N=C=S)cc1)c1ccc([N+](=O)[O-])cc1	<80%	inactive	11.5 µM	
COc1ccc(C(=O)OCCc2ccc(N=C=S)cc2)cc1		inactive	11.2 µM	
OCCc1ccc(N=C=S)c(Br)c1	<80%	inactive	35.5 µM	
N#Cc1cc(CCO)ccc1N=C=S	<80%	inactive	35.7 µM	
C[S+]([O-])CCCCN=C=S (configuration not stated) [SULFORAPHANE]			43.5 µM	6.35 µM
O=C(OCCc1ccc(N=C=S)cc1)c1ccc(F)cc1			10.9 µM	
OCCc1ccc(N=C=S)cc1	<80%	inactive	36.8 µM	
CC(C)CC(=O)OCCc1ccc(N=C=S)cc1		inactive	11.7 µM	
O=C(OCCc1ccc(N=C=S)cc1)c1ccccc1	<80%	inactive	11.3 µM	
